ChEMBL document CHEMBL4373711, “Development of 3,5-Dinitrophenyl-Containing 1,2,4-Triazoles and Their Trifluoromethyl Analogues as Highly Efficient Antitubercular Agents Inhibiting Decaprenylphosphoryl-β-d-ribofuranose 2'-Oxidase” (J Med Chem, 2019)

Tests used:
[1] = tested on: Mycobacterium tuberculosis; assay: Antimycobacterial activity against multi-drug resistant Mycobacterium tuberculosis Praha 1 after 21 days; format: functional; details: Praha 1, 504 h
Outline: (§1)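 M. tuberculosis strains (H37Rv and clinical MDR/XDR isolates) tested by microdilution in Šula's semisynthetic medium. Compounds were dissolved in DMSO and tested at 32 to 0.03 µM in twofold steps. Inoculum was a 1.0 McFarland suspension diluted 10-3. Plates were incubated at 37 °C and read at 14 and 21 days.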

[2] = tested on: Mycobacterium tuberculosis; assay: Antimycobacterial activity against multi-drug resistant Mycobacterium tuberculosis Praha 1 after 14 days; format: functional; details: for MIC99: Praha 1, 336 h; outline: as §1
[3] = tested on: Mycobacterium tuberculosis; assay: Antimycobacterial activity against multi-drug resistant Mycobacterium tuberculosis 8666/2010 after 14 days; format: functional; details: for MIC99: 8666/2010, 336 h; outline: as §1
[4] = tested on: Mycobacterium tuberculosis; assay: Antimycobacterial activity against multi-drug resistant Mycobacterium tuberculosis Praha 4 after 21 days; format: functional; details: Praha 4, 504 h; outline: as §1
[5] = tested on: Mycobacterium tuberculosis; assay: Antimycobacterial activity against multi-drug resistant Mycobacterium tuberculosis 9449/2007 after 14 days; format: functional; details: 9449/2007, 336 h; outline: as §1
[6] = tested on: Mycobacterium tuberculosis; assay: Antimycobacterial activity against multi-drug resistant Mycobacterium tuberculosis Praha 4 after 14 days; details: Praha 4, 336 h
[7] = tested on: Mycobacterium tuberculosis; assay: Antimycobacterial activity against multi-drug resistant Mycobacterium tuberculosis 9449/2007 after 21 days; format: functional; details: for MIC99: 9449/2007, 504 h; outline: as §1
[8] = tested on: Mycobacterium tuberculosis; assay: Antimycobacterial activity against multi-drug resistant Mycobacterium tuberculosis 234/2005 after 21 days; format: functional; details: 234/2005, 504 h; outline: as §1
[9] = tested on: Mycobacterium tuberculosis; assay: Antimycobacterial activity against multi-drug resistant Mycobacterium tuberculosis 7357/1998 after 21 days; format: functional; details: for MIC99: 7357/1998, 504 h; outline: as §1
[10] = tested on: Mycobacterium tuberculosis; assay: Antimycobacterial activity against multi-drug resistant Mycobacterium tuberculosis 7357/1998 after 14 days; format: functional; details: 7357/1998, 336 h; outline: as §1
[11] = tested on: Mycobacterium tuberculosis; assay: microbe, parasite or virus in culture; details: 234/2005, 336 h
[12] = tested on: Mycobacterium tuberculosis; assay: Antimycobacterial activity against multi-drug resistant Mycobacterium tuberculosis 8666/2010 after 21 days; format: functional; details: 8666/2010, 504 h; outline: as §1

COc1ccc(CSc2nnc(-c3cc([N+](=O)[O-])cc([N+](=O)[O-])c3)n2Cc2ccccc2)cc1
0.03 µM: MIC99 [1] | MIC99 [2] | MIC99 [3] | MIC99 [4] | MIC99 [5] | MIC99 [6] | MIC99 [7] | MIC99 [8] | MIC99 [9] | MIC99 [10] | MIC99 [11] | MIC99 [12]

CN[C@@H]1[C@H](O[C@H]2[C@H](O[C@H]3[C@H](O)[C@@H](O)[C@H](N=C(N)N)[C@@H](O)[C@@H]3N=C(N)N)O[C@@H](C)[C@]2(O)C=O)O[C@@H](CO)[C@H](O)[C@H]1O [STREPTOMYCIN]
> 32 µM: MIC99 [3] | MIC99 [6] | MIC99 [7] | MIC99 [9]

CCCSc1nnc(-c2cc([N+](=O)[O-])cc([N+](=O)[O-])c2)n1Cc1ccccc1
0.125 µM: MIC99 [1] | MIC99 [2] | MIC99 [4] | MIC99 [5] | MIC99 [6] | MIC99 [8] | MIC99 [10] | MIC99 [12]
0.06 µM: MIC99 [3] | MIC99 [7] | MIC99 [9] | MIC99 [11]

O=[N+]([O-])c1cc(CSc2nnc(C3CCCCC3)n2Cc2ccccc2)cc(C(F)(F)F)c1
16 µM: MIC99 [1] | MIC99 [2] | MIC99 [3] | MIC99 [4] | MIC99 [5] | MIC99 [6] | MIC99 [7] | MIC99 [8] | MIC99 [9] | MIC99 [10] | MIC99 [11] | MIC99 [12]

O=[N+]([O-])c1cc(-c2nnc(SCc3ccccc3)n2Cc2ccccc2)cc([N+](=O)[O-])c1
0.03 µM: MIC99 [1] | MIC99 [2] | MIC99 [3] | MIC99 [4] | MIC99 [5] | MIC99 [6] | MIC99 [7] | MIC99 [8] | MIC99 [9] | MIC99 [10] | MIC99 [11] | MIC99 [12]

COc1ccc(CSc2nnc(-c3cc([N+](=O)[O-])cc(C(F)(F)F)c3)n2Cc2ccccc2)cc1
1 µM: MIC99 [11]
0.5 µM: MIC99 [1] | MIC99 [2] | MIC99 [3] | MIC99 [4] | MIC99 [5] | MIC99 [6] | MIC99 [7] | MIC99 [9] | MIC99 [10] | MIC99 [12]
2 µM: MIC99 [8]

CCCCCCCCSc1nnc(-c2cc([N+](=O)[O-])cc([N+](=O)[O-])c2)n1Cc1ccccc1
0.25 µM: MIC99 [1] | MIC99 [4] | MIC99 [5] | MIC99 [8] | MIC99 [10] | MIC99 [12]
0.125 µM: MIC99 [2] | MIC99 [3] | MIC99 [6] | MIC99 [7] | MIC99 [9] | MIC99 [11]

O=[N+]([O-])c1cc(-c2nnc(SCc3ccc(Cl)c(Cl)c3)n2Cc2ccccc2)cc([N+](=O)[O-])c1
0.25 µM: MIC99 [1] | MIC99 [2] | MIC99 [3] | MIC99 [5] | MIC99 [7] | MIC99 [8] | MIC99 [9] | MIC99 [10] | MIC99 [11] | MIC99 [12]
0.125 µM: MIC99 [4] | MIC99 [6]

O=[N+]([O-])c1cc(CSc2nnc(-c3ccc(Br)cc3)n2Cc2ccccc2)cc([N+](=O)[O-])c1
2 µM: MIC99 [2] | MIC99 [3] | MIC99 [6] | MIC99 [7] | MIC99 [9]
4 µM: MIC99 [1] | MIC99 [4] | MIC99 [5] | MIC99 [8] | MIC99 [10] | MIC99 [11] | MIC99 [12]

CC1COc2c(N3CCN(C)CC3)c(F)cc3c(=O)c(C(=O)O)cn1c23 (stereo unspecified) [OFLOXACIN]
> 16 µM: MIC99 [6]

Cn1c(SCc2ccccc2)nnc1-c1cc([N+](=O)[O-])cc([N+](=O)[O-])c1
0.03 µM: MIC99 [1] | MIC99 [2] | MIC99 [3] | MIC99 [4] | MIC99 [5] | MIC99 [6] | MIC99 [7] | MIC99 [8] | MIC99 [9] | MIC99 [10] | MIC99 [11] | MIC99 [12]

O=[N+]([O-])c1cc(-c2nnc(SCc3ccc(Cl)c(Cl)c3)n2Cc2ccccc2)cc(C(F)(F)F)c1
2 µM: MIC99 [1] | MIC99 [2] | MIC99 [3] | MIC99 [4] | MIC99 [5] | MIC99 [6] | MIC99 [7] | MIC99 [8] | MIC99 [9] | MIC99 [10] | MIC99 [11] | MIC99 [12]

O=[N+]([O-])c1cc(-c2nnc(SCc3ccc(Cl)cc3)n2Cc2ccccc2)cc([N+](=O)[O-])c1
0.125 µM: MIC99 [2] | MIC99 [3] | MIC99 [6] | MIC99 [7] | MIC99 [9] | MIC99 [11]
0.25 µM: MIC99 [1] | MIC99 [4] | MIC99 [5] | MIC99 [8] | MIC99 [10] | MIC99 [12]

Cn1c(SCc2ccc(Cl)cc2)nnc1-c1cc([N+](=O)[O-])cc([N+](=O)[O-])c1
0.06 µM: MIC99 [6]
0.125 µM: MIC99 [1] | MIC99 [2] | MIC99 [3] | MIC99 [4] | MIC99 [5] | MIC99 [7] | MIC99 [8] | MIC99 [9] | MIC99 [10] | MIC99 [11] | MIC99 [12]

Cn1c(SCc2ccc(Cl)c(Cl)c2)nnc1-c1cc([N+](=O)[O-])cc([N+](=O)[O-])c1
0.06 µM: MIC99 [1] | MIC99 [2] | MIC99 [3] | MIC99 [4] | MIC99 [5] | MIC99 [6] | MIC99 [7] | MIC99 [8] | MIC99 [9] | MIC99 [10] | MIC99 [11] | MIC99 [12]

COc1ccc(Cn2c(SCc3cc([N+](=O)[O-])cc([N+](=O)[O-])c3)nnc2-c2ccccc2)cc1
4 µM: MIC99 [1] | MIC99 [4] | MIC99 [5] | MIC99 [8]
2 µM: MIC99 [2] | MIC99 [3] | MIC99 [6] | MIC99 [7] | MIC99 [9] | MIC99 [10] | MIC99 [11] | MIC99 [12]

CCCCCCn1c(SCc2cc([N+](=O)[O-])cc([N+](=O)[O-])c2)nnc1-c1ccccc1
2 µM: MIC99 [1] | MIC99 [5] | MIC99 [6] | MIC99 [8] | MIC99 [10] | MIC99 [11] | MIC99 [12]
4 µM: MIC99 [4]
1 µM: MIC99 [2] | MIC99 [3] | MIC99 [7] | MIC99 [9]

O=[N+]([O-])c1cc(-c2nnc(SCc3ccc(Br)cc3)n2Cc2ccccc2)cc([N+](=O)[O-])c1
0.125 µM: MIC99 [2] | MIC99 [6] | MIC99 [7] | MIC99 [9] | MIC99 [11]
0.25 µM: MIC99 [1] | MIC99 [3] | MIC99 [4] | MIC99 [5] | MIC99 [8] | MIC99 [10] | MIC99 [12]

CCn1c(SCc2ccccc2)nnc1-c1cc([N+](=O)[O-])cc([N+](=O)[O-])c1
0.03 µM: MIC99 [1] | MIC99 [2] | MIC99 [3] | MIC99 [4] | MIC99 [5] | MIC99 [6] | MIC99 [7] | MIC99 [8] | MIC99 [9] | MIC99 [10] | MIC99 [11] | MIC99 [12]

CO[C@H]1/C=C/O[C@@]2(C)Oc3c(C)c(O)c4c(O)c(c(/C=N/N5CCN(C)CC5)c(O)c4c3C2=O)NC(=O)/C(C)=C\C=C\[C@H](C)[C@H](O)[C@@H](C)[C@@H](O)[C@@H](C)[C@H](OC(C)=O)[C@@H]1C [RIFAMPIN]
> 8 µM: MIC99 [2] | MIC99 [3] | MIC99 [6] | MIC99 [7] | MIC99 [9] | MIC99 [11]

GENTAMICIN
1 µM: MIC>99 [2] | MIC>99 [7] | MIC>99 [9]
2 µM: MIC>99 [3]

O=[N+]([O-])c1cc(CSc2nnc(-c3ccccc3)n2Cc2ccccc2)cc([N+](=O)[O-])c1
4 µM: MIC99 [1] | MIC99 [4] | MIC99 [5] | MIC99 [7] | MIC99 [8] | MIC99 [10] | MIC99 [11] | MIC99 [12]
2 µM: MIC99 [2] | MIC99 [3] | MIC99 [6] | MIC99 [9]
